From publication PMC3589724 (Scientific Reports, 2013)
Read-outs that look alike come from different tables or passages of the source.

Assays:
CaM = settings: in vivo CaM binding, cited from earlier work
Ca^2+/CaM = test: ITC binding to Ca^2+/CaM; settings: buffer B (20 mM HEPES pH 8.0, 100 mM NaCl, 10 mM CaCl2), 24°C, single-site fitting model
Summary of the method: (§1)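 CaM (His6-tagged, E. coli-expressed; mutants made by inverse PCR) is injected into full-length wild-type or point-mutant Nm/Ng, or into synthetic IQ peptides (Nm 34–57, Ng 27–50). Apo and mutant CaM are in buffer A; Ca2+/CaM is in buffer B. Samples are degassed. VP-ITC or iTC200, 24°C, 10 (or 2) μl injections at 5 (or 2) min intervals. Buffer-titration dilution heats are subtracted, and a single-site fit gives Ka.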

apoCaM = test: ITC binding to apo CaM; settings: for Association constant Ka: apoCaM, buffer A (20 mM Imidazole pH 8.0, 100 mM NaCl, 2 mM EGTA), 24°C, single-site fitting model
Summary of the method: as §1

CaMWT = test: ITC binding to wild-type CaM; settings: point mutants of Nm/Ng
Summary of the method: as §1

[1] = Ser36-phosphorylated; cited from earlier work
[2] = tested on: synaptic transmission, CA1 hippocampal synapses; settings: cited from earlier work
CaME85A/F142A = test: ITC binding to CaM double mutant E85A/F142A; settings: buffer A (20 mM Imidazole pH 8.0, 100 mM NaCl, 2 mM EGTA), 24°C
Summary of the method: as §1

Row | Substance | Ng-CaM binding (CaM) | Association constant Ka (Ca^2+/CaM) | Association constant Ka (apoCaM) | also measured
1 | Arg38Gln (R38Q): Ng point mutant Arg38Gln (literature) | reduce Ng-CaM binding | – | – | Ng-CaM binding (CaM; listed as Arg38Gln): reduce the binding strength
2 | Ile33Gln (I33Q): Ng point mutant Ile33Gln (literature) | completely inhibits the binding | – | – | –
3 | NgIQ: synthetic wild-type IQ motif peptide of Ng, aa27–50 (NAAAAKIQASFRGHMARKKIKSGE) | – | 0.3 10^6 M^−1 | 2.3 10^6 M^−1 | –
4 | NgR38A: full-length Ng point mutant Arg38Ala; GFP-tagged in the electrophysiology experiments | – | – | – | binding to CaM (in words) (CaMWT): completely abolish; binding to apo CaM (in words) (apoCaM; mutant Ng): does not bind to the apo CaM
5 | NmIQ: synthetic wild-type IQ motif peptide of Nm, aa34–57 | – | 1.6 10^6 M^−1 | 25 10^6 M^−1 | –
6 | Ser36-phosphorylated Ng: Ng phosphorylated at Ser36 by PKC [reference compound] | – | – | – | binding to CaM and phosphatidic acid [1]: unable to bind CaM and phosphatidic acid; synaptic strength ([2]; Ser36-phosphorylated): unable to enhance synaptic strength
7 | Ser36Asp (S36D): Ng point mutant Ser36Asp (literature) | reduce Ng-CaM binding | – | – | –
8 | neurogranin [NgWT] | – | 0.96 10^6 M^−1 | 23 10^6 M^−1 | synaptic transmission / strength ([2]; overexpression, listed as wild-type Ng): potentiates synaptic transmission; synaptic strength ([2]; through interaction with CaM): enhances synaptic strength; affinity to apo CaM relative to Ca^2+/CaM (apoCaM; in words): higher affinity than that to Ca^2+/CaM
9 | neuromodulin [NmWT] | – | 0.52 10^6 M^−1 | 7.9 10^6 M^−1 | Association constant Ka (CaME85A/F142A): 0.46 10^6 M^−1
